From article PMC4183726 (Journal of biomolecular screening, 2014)
Where a name gives a salt, the structure may show the parent alone. Read-outs that look alike come from different tables or passages of the source.

Assays:
MBD2-MBD [1] = target: T1, MBD2-MBD (Homo sapiens, UniProt Q9UBB5); assay: TR-FRET dose-response; assay type: binding; conditions: for dose-response for inhibition of MBD2-MBD binding to methylated DNA (in words): TR-FRET, dose range tested up to 20 µM
SP-1 = SP-1 (Homo sapiens, UniProt P08047); assay: TR-FRET counter screen with transcription factor SP-1 binding to DNA; conditions: for inhibition of SP-1 binding to DNA (in words): TR-FRET counter screen, dose response
SP-1, sequence (P08047 whole entry): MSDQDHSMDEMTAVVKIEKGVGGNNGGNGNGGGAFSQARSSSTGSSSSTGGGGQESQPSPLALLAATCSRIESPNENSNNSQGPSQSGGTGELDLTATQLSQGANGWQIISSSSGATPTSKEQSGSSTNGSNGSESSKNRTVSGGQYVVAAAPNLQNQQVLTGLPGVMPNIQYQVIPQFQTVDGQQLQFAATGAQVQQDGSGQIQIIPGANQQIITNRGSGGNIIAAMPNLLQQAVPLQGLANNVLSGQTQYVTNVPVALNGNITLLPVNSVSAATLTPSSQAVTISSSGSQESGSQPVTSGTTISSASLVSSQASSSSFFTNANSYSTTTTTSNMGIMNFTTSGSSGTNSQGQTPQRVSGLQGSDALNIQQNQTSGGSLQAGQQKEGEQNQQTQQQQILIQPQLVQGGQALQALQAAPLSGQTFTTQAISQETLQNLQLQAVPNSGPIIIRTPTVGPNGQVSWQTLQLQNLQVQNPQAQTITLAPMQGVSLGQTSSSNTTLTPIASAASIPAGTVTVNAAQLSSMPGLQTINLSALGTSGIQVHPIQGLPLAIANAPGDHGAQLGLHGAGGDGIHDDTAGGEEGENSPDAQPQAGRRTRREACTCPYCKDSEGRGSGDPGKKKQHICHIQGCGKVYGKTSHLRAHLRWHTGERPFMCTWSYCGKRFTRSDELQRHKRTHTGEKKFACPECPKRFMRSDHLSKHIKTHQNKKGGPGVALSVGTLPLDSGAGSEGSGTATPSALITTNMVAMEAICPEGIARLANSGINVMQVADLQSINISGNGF

MBD2-MBD [2] = target: T1, MBD2-MBD; assay: TR-FRET binding curves of MBD2-MBD to methylated and unmethylated DNA; conditions: read-out: EC50 of MBD2-MBD binding to DNA; TR-FRET assay
Summary of the method: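 His-tagged MBD2-MBD (25nM; E. coli-expressed, Ni-NTA and gel-filtration purified) in the FP binding buffer. FAM-labelled methylated or unmethylated hairpin oligo added as a dilution series, with 5 nM Tb-anti-His antibody. 1 h at 4°C with shaking. Ex 332 nm; emission 485 and 515 nm read after a 50 µsec delay over 400 µsec. No-protein 515/485 ratio subtracted; plotted against total DNA concentration and curve-fitted.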

MBD2-MBD [3] = target: T1, MBD2-MBD; conditions: read-out: EC50 of MBD2-MBD binding to DNA; FP assay
Summary of the method: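 His-tagged MBD2-MBD expressed in E. coli BL21 DE3 and purified by Ni-NTA and gel filtration. Protein dilution series in 10 mM Tris-HCl pH 7.4, 125 mM NaCl, 4% glycerol, 1 mM MgCl2, 0.5 mM EDTA, 0.5 mM DTT, 0.2% Tween-20. Added 10nM FAM-labelled hairpin oligo (CpG-methylated or unmethylated; annealed at 95°C, then ice). 1 h at 4°C with shaking, quadruplicate. Ex 470/em 525 nm; anisotropy plotted against protein concentration and curve-fitted.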

MBD2-MBD [4] = target: MBD2-MBD (UniProt Q9UBB5 145-213); assay: fluorescence polarization
MBD2-MBD (UniProt Q9UBB5 145-213), sequence (Q9UBB5 145-213): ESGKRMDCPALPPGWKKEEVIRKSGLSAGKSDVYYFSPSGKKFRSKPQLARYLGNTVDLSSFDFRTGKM

T1 sequence (Q9UBB5 145-213 limits assumed): as the sequence (Q9UBB5 145-213) above

NC(Cc1cc(O)c(O)cc1O)C(=O)O (racemic) [6-Hydroxy-DL-DOPA]
dose-response for inhibition of MBD2-MBD binding to methylated DNA (in words) (MBD2-MBD [1]): failed to show appreciable inhibition

N[C@H](C(=O)O)[C@H]1C[C@@H]1C(=O)O [(2S,1S,2S)-2-(carboxycyclopropyl)glycine]
dose-response for inhibition of MBD2-MBD binding to methylated DNA (in words) (MBD2-MBD [1]): failed to show appreciable inhibition

O=C(O)C1=CC(=C(c2ccc(O)c(C(=O)O)c2)c2ccc(O)c(C(=O)O)c2)C=CC1=O [Aurintricarboxylic acid]
inhibition of SP-1 binding to DNA (in words) (SP-1): prevented binding of SP1 to DNA with similar potency
IC50 (MBD2-MBD [1]): 2.7 nM
dose-response for inhibition of MBD2-MBD binding to methylated DNA (in words) (MBD2-MBD [1]): showed a sigmoidal dose-response

CCN(CC)CCOCCOC(=O)C1(c2ccccc2)CCCC1 [Carbetapentane citrate]
dose-response for inhibition of MBD2-MBD binding to methylated DNA (in words) (MBD2-MBD [1]): failed to show appreciable inhibition

CN(N=O)c1cc(O)ccc1O [Dephostatin]
dose-response for inhibition of MBD2-MBD binding to methylated DNA (in words) (MBD2-MBD [1]): failed to show appreciable inhibition

CC(=O)[C@]1(O)Cc2c(O)c3c(c(O)c2[C@@H](O[C@H]2C[C@H](N)[C@H](O)[C@H](C)O2)C1)C(=O)c1ccccc1C3=O [Idarubicin]
IC50 (SP-1): 580 nM
inhibition of SP-1 binding to DNA (in words) (SP-1): prevented binding of SP1 to DNA with similar potency
IC50 (MBD2-MBD [1]): 196 nM
dose-response for inhibition of MBD2-MBD binding to methylated DNA (in words) (MBD2-MBD [1]): showed a sigmoidal dose-response

CN(N=O)c1ccc(O)c(O)c1 [Me-3,4-dephostatin]
dose-response for inhibition of MBD2-MBD binding to methylated DNA (in words) (MBD2-MBD [1]): failed to show appreciable inhibition

O=C1c2c(O)ccc(O)c2C(=O)c2c(NCCNCCO)ccc(NCCNCCO)c21 [Mitoxantrone]
IC50 (SP-1): 314 nM
inhibition of SP-1 binding to DNA (in words) (SP-1): prevented binding of SP1 to DNA with similar potency
IC50 (MBD2-MBD [1]): 94 nM
dose-response for inhibition of MBD2-MBD binding to methylated DNA (in words) (MBD2-MBD [1]): showed a sigmoidal dose-response

unmethylated DNA: FAM-labeled hairpin oligonucleotide 5′-ATGCTCGTAGCACTTTTGTGCTACGAGCAT-3′ (unmethylated) (DNA, backbone not given here; FAM label, hairpin)
EC50 (MBD2-MBD [2]): > 1000 nM
EC50 (MBD2-MBD [3]): > 1000 nM
EC50 (SP-1; read-out: EC50 of SP-1 binding to DNA, TR-FRET assay, binding curve): 22 nM

B1: methylated hairpin FAM (structured_DNA)
DNA: ATGCTCGTAGCACTTTTGTGCTACGAGCAT
modifications: 5-methyl-C at C6 and C24 (printed Cme)
apparent K (half saturation) (MBD2-MBD [4]): 42.7 nM
